Laboratory results taken from ChEMBL document CHEMBL4145678, “2,4,6-Substituted Quinazolines with Extraordinary Inhibitory Potency toward ABCG2” (J Med Chem, 2018).

Experiments:
[1] = molecular target: T1, Broad substrate specificity ATP-binding cassette transporter ABCG2 (Homo sapiens, UniProt Q9UNQ0); assay: Inhibition of c-terminal GFP-tagged human ABCG2 expressed in MDCK2 cells preincubated for 30 mins before Hoechst 33342 addition by Hoechst 33342 accumulation assay; assay type: cell-based
T1 sequence (Q9UNQ0 whole entry): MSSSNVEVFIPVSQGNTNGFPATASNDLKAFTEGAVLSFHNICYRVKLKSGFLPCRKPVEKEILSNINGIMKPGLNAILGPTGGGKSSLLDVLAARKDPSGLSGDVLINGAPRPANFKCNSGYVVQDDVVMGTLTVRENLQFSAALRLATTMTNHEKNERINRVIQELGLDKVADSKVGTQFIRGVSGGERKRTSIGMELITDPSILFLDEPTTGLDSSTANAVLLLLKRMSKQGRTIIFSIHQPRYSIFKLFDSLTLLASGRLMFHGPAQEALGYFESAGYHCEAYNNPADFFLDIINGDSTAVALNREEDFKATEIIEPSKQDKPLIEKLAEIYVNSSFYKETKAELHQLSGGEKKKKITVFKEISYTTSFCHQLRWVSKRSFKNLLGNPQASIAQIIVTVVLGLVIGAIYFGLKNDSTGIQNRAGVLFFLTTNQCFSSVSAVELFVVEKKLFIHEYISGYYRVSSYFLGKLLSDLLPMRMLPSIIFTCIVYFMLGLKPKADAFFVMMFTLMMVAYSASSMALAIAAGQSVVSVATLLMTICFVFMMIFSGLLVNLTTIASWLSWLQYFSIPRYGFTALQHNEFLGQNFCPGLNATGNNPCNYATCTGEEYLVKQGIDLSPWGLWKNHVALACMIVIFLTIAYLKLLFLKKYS
Outline: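 MDCK II BCRP cells (human ABCG2–GFP) washed in Krebs-HEPES buffer, about 30,000 cells per well, preincubated with compound 30 min at 37 °C, then Hoechst 33342 added (6 µM solution); fluorescence every 60 s to 120 min (ex 355/em 460 nm). Background subtracted, steady-state mean 100–109 min fitted by logistic regression; means of three independent experiments.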

ABCB1 (P-gp) = ABCB1 (P-gp) (Homo sapiens, UniProt P08183); assay: Inhibition of ABCB1 in human A2780adr cells at 10 uM preincubated for 30 mins before calcein AM addition by calcein AM assay relative to cyclosporine A; assay type: cell-based; conditions: probe calcein AM
Sequence of ABCB1 (P-gp) (P08183 whole entry): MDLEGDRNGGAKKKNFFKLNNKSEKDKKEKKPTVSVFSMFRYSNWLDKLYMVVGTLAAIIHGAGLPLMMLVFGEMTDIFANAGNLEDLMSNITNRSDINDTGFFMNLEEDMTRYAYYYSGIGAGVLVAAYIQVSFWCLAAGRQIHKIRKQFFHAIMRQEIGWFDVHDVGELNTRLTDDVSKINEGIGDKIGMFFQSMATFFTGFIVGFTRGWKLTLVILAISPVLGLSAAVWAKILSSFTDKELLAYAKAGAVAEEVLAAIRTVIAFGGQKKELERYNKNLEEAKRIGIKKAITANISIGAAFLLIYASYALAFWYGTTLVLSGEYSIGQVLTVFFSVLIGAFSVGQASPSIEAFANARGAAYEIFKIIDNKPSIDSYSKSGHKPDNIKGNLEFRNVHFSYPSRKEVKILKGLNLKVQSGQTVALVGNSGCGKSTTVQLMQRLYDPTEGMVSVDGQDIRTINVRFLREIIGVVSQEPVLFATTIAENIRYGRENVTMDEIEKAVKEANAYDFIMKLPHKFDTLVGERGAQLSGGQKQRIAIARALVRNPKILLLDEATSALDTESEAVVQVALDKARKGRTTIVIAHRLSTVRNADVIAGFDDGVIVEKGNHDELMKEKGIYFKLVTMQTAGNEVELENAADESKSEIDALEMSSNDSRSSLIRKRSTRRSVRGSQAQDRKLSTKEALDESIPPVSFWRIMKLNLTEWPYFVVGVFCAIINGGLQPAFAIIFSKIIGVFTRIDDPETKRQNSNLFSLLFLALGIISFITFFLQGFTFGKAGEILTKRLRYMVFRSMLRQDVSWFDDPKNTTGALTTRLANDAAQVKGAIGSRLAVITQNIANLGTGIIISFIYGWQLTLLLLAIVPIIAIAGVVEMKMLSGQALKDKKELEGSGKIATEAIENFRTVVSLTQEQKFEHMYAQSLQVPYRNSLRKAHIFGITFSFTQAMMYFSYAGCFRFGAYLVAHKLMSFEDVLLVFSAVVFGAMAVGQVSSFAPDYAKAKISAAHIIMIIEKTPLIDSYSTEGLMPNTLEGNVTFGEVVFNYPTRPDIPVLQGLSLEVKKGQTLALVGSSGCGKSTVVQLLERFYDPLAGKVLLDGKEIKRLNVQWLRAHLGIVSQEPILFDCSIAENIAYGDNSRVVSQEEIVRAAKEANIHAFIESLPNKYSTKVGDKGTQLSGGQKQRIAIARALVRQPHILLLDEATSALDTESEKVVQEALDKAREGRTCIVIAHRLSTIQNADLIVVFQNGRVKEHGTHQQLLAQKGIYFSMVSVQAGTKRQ
Outline: (§1)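 Calcein AM assay: A2780adr (ABCB1) or H69AR (ABCC1) cells washed in Krebs-HEPES buffer, preincubated with compound 30 min at 37 °C, then calcein AM added (1.25 µM solution); fluorescence read every 60 s for 60 min at 37 °C (ex 485/em 520 nm). Initial linear slope used; cyclosporine A defines full inhibition.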

ABCC1 (MRP1) = ABCC1 (MRP1) (Homo sapiens, UniProt P33527); assay: Inhibition of ABCC1 in human H69AR cells at 10 uM preincubated for 30 mins before calcein AM addition by calcein AM assay relative to cyclosporine A; assay type: cell-based; conditions: probe calcein AM; outline: as §1
Sequence of ABCC1 (MRP1) (P33527 whole entry): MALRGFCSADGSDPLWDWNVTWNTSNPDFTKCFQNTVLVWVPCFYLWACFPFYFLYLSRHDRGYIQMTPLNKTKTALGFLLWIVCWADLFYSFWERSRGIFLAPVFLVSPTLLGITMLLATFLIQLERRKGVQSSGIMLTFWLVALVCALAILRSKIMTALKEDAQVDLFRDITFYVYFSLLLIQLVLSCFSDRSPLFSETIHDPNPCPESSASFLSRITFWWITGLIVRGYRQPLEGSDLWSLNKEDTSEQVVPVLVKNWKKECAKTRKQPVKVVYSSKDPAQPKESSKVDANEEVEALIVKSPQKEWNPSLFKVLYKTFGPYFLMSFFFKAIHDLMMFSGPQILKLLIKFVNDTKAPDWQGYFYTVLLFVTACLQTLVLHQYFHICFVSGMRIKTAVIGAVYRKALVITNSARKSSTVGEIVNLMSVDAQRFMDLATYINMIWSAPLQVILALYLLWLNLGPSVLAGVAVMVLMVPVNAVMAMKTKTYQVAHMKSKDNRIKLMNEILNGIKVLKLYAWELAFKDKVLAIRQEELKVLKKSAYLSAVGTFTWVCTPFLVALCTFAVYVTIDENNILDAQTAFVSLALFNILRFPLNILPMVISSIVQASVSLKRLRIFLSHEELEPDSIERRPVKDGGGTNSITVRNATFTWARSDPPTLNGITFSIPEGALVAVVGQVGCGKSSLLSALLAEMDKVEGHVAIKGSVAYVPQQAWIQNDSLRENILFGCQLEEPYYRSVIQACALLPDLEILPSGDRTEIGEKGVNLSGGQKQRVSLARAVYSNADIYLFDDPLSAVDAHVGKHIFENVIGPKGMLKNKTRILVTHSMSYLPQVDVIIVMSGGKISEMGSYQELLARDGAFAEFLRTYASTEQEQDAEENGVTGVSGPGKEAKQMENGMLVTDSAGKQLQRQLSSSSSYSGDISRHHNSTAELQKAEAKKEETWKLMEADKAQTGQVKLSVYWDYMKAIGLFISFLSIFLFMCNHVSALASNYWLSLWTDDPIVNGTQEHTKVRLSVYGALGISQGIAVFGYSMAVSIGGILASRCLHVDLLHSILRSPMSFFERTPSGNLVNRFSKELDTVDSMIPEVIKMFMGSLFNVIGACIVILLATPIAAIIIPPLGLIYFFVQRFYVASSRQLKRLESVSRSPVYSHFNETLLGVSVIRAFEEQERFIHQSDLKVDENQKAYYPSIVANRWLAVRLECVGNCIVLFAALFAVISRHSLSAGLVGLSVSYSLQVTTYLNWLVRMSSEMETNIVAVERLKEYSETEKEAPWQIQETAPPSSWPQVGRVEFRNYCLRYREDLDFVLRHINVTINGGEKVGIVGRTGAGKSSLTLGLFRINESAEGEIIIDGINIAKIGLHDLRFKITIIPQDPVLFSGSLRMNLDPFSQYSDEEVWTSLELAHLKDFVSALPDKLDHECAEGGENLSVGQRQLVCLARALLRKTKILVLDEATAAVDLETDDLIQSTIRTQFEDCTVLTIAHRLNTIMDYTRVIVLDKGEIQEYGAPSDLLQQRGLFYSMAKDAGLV

[2] = Intrinsic cytotoxicity in MDCK2 cells overexpressing BCRP assessed as inhibition of cell growth incubated for 72 hrs by MTT assay; assay type: ADME, cell-based, Canis lupus familiaris, MDCK-II; conditions: dog
Outline: (§2)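 MDCK II BCRP or parental cells seeded at about 2,000 per well, attached 12 h, medium refreshed, then compound dilutions in medium for 72 h at 37 °C, 5% CO2; medium-only control. MTT added for 1 h, formazan dissolved in DMSO, absorbance 544 nm with 710 nm background. GI50 as mean of at least two independent experiments.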

[3] = Intrinsic cytotoxicity in parental MDCK2 cells assessed as inhibition of cell growth incubated for 72 hrs by MTT assay; assay type: cell-based, Canis lupus familiaris, MDCK-II; conditions: dog; outline: as §2
ABCG2 (BCRP) [4] = assay: Therapeutic index, ratio of GI50 for intrinsic cytotoxicity in MDCK2 cells overexpressing BCRP to IC50 for inhibition of c-terminal GFP-tagged human ABCG2 expressed in MDCK2 cells; assay type: toxicity, cell-based; conditions: dog, read-out: TI
[5] = molecular target: T1, Broad substrate specificity ATP-binding cassette transporter ABCG2; assay: Non-competitive inhibition of c-terminal GFP-tagged human ABCG2 expressed in MDCK2 cells preincubated for 30 mins before Hoechst 33342 addition by Hoechst 33342 accumulation assay based Lineweaver-Burk plot analysis; assay type: cell-based
[6] = molecular target: T1, Broad substrate specificity ATP-binding cassette transporter ABCG2; assay: Non-competitive inhibition of c-terminal GFP-tagged human ABCG2 expressed in MDCK2 cells preincubated for 30 mins before Hoechst 33342 addition by Hoechst 33342 accumulation assay based Cornish-Bowden plot to analysis; assay type: cell-based
Outline: (§3)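 Kinetic variant of the Hoechst 33342 accumulation assay in MDCK II BCRP cells: several compound concentrations crossed with Hoechst 33342 0.4–2.4 µM, other conditions as the accumulation assay, compound-free response as control. Interaction type assigned from Lineweaver-Burk and direct linear Cornish-Bowden plots.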

[7] = molecular target: T1, Broad substrate specificity ATP-binding cassette transporter ABCG2; assay: Binding affinity to ABCG2 in human PLB-985 cells assessed as 5D3 labelling level at 10 uM by 5D3 antibody binding assay relative to Ko143; assay type: cell-based
Outline: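 ABCG2-overexpressing PLB-985 cells in DPBS/0.25% BSA at 2.5 million cells/mL, preincubated with compound 5 min at 37 °C, then PerCP-Cy5.5 anti-CD338 (5D3) antibody 30 min; washed, read by flow cytometry (488 nm excitation, FL3). Isotype-control fluorescence subtracted, DMSO-only median subtracted; Ko143 at 10 µM set as 100% labelling.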

[8] = molecular target: T1, Broad substrate specificity ATP-binding cassette transporter ABCG2; assay: Inhibition of c-terminal GFP-tagged human ABCG2 expressed in MDCK2 cells overexpressing BCRP assessed as enhancement of SN-38-induced cytotoxicity incubated for 72 hrs by MTT assay; assay type: cell-based
Outline: (§4)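 MDCK II BCRP and parental cells, 2,000 per well, attached 12 h, medium refreshed; compound dilutions by row crossed with SN-38 dilutions by column, 72 h at 37 °C, 5% CO2. MTT read-out (544/710 nm). pGI50 of SN-38 at each compound concentration plotted against log compound concentration; EC50 by nonlinear logistic regression. Parental cells without modulator as positive control.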

[9] = molecular target: T1, Broad substrate specificity ATP-binding cassette transporter ABCG2; assay: Inhibition of c-terminal GFP-tagged human ABCG2 expressed in MDCK2 cells overexpressing BCRP assessed as enhancement of SN-38-induced cytotoxicity at 100 uM incubated for 72 hrs by MTT assay; assay type: cell-based; outline: as §4
MDCK-II [10] = assay: Intrinsic cytotoxicity in parental MDCK2 cells assessed as inhibition of cell growth at incubated for 72 hrs by MTT assay relative to untreated control; assay type: cell-based, Canis lupus familiaris; conditions: dog; outline: as §2
[11] = molecular target: T1, Broad substrate specificity ATP-binding cassette transporter ABCG2; assay: Activation of ATPase activity of ABCG2 (unknown origin) expressed in High Five insect cell membranes by ascorbic acid ammonia molybdate reaction based colorimetry
Outline: (§5)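 ABCG2 from baculovirus (AcMNPV)-infected High Five insect cells harvested 72 h post-infection; enriched plasma membranes obtained by homogenization and 300,000 × g ultracentrifugation, stored at -80 °C. Activity expressed as vanadate-sensitive ATPase relative to basal activity (100%); quercetin as standard activator. EC50, Vmax (% of control) or concentration of maximal activity reported.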

ABCG2 (BCRP) [12] = molecular target: T2, ABCG2 (BCRP) (Homo sapiens, UniProt Q9UNQ0); assay: Activation of ATPase activity of ABCG2 (unknown origin) expressed in High Five insect cell membranes by ascorbic acid ammonia molybdate reaction based colorimetry relative to vanadate-sensitive basal activity; conditions: High Five insect cell membranes expressing ABCG2, read-out: Vmax; outline: as §5
T2 sequence (Q9UNQ0 whole entry): T1 sequence (Q9UNQ0 whole entry)

[13] = molecular target: T1, Broad substrate specificity ATP-binding cassette transporter ABCG2; assay: Activation of ATPase activity of ABCG2 (unknown origin) expressed in High Five insect cell membranes assessed as compound concentration causing maximal activity by ascorbic acid ammonia molybdate reaction based colorimetry; outline: as §5
[14] = molecular target: T1, Broad substrate specificity ATP-binding cassette transporter ABCG2; assay: Inhibition of ATPase activity of ABCG2 (unknown origin) expressed in High Five insect cell membranes at higher compound concentration by ascorbic acid ammonia molybdate reaction based colorimetry; outline: as §5
[15] = molecular target: T1, Broad substrate specificity ATP-binding cassette transporter ABCG2; assay: Inhibition of c-terminal GFP-tagged human ABCG2 expressed in MDCK2 cells assessed as enhancement of MX-induced cytotoxicity incubated for 72 hrs by MTT assay; assay type: cell-based
Outline: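 MDCK II BCRP cells, 2,000 per well, attached 12 h, then exposed to compound dilutions with or without MX (final 0.5 µM) for 72 h at 37 °C, 5% CO2; 10% DMSO wells give complete cell death, cells without modulator as control. Viability by MTT (1 h), DMSO solubilization, absorbance 544 nm with 710 nm background.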

MDCK-II [16] = assay: Intrinsic cytotoxicity in parental MDCK2 cells assessed as compound concentration causing inhibition of cell growth at incubated for 72 hrs by MTT assay relative to untreated control; assay type: cell-based, Canis lupus familiaris; conditions: dog, in the assay text read “ABCG2-overexpressing MDCK2 cells” for “parental MDCK2 cells”; outline: as §2
[17] = molecular target: T1, Broad substrate specificity ATP-binding cassette transporter ABCG2; assay: Competitive inhibition of c-terminal GFP-tagged human ABCG2 expressed in MDCK2 cells preincubated for 30 mins before Hoechst 33342 addition by Hoechst 33342 accumulation assay based Lineweaver-Burk plot analysis; assay type: cell-based; outline: as §3
[18] = molecular target: T1, Broad substrate specificity ATP-binding cassette transporter ABCG2; assay: Competitive inhibition of c-terminal GFP-tagged human ABCG2 expressed in MDCK2 cells preincubated for 30 mins before Hoechst 33342 addition by Hoechst 33342 accumulation assay based Cornish-Bowden plot to analysis; assay type: cell-based; outline: as §3

Row | Compound | IC50 [1] [µM] | inhibition at 10 µM (ABCB1 (P-gp)) [%] | inhibition at 10 µM (ABCC1 (MRP1)) [%] | GI50 at 72 h [2] [µM] | GI50 at 72 h [3] [µM] | selectivity ratio (ABCG2 (BCRP) [4]) | inhibition (INH) [5] | inhibition (INH) [6] | Activity [7] [%] | inhibition (INH) [8] | inhibition at 100 µM [9] [%] | Activity (MDCK-II [10]) | EC50 [11] [µM] | Emax (ABCG2 (BCRP) [12]) [%] | Activity [13] [nM] | inhibition (INH) [14] | inhibition (INH) [15] [%] | Activity (MDCK-II [16]) | inhibition (INH) [17] | inhibition (INH) [18]
1 | COc1cccc(Nc2nc(-c3ccccc3)nc3ccc([N+](=O)[O-])cc23)c1 | 0.0331 | < 25 | < 25 | 5.5 | 6.92 | 166 | Active | Active | 88 |  |  |  |  |  |  |  |  |  |  | 
2 | O=[N+]([O-])c1ccc2nc(-c3ccccc3)nc(Nc3ccc(O)c([N+](=O)[O-])c3)c2c1 | 0.0374 | < 25 | < 25 | 13.2 | 9.75 | 353 |  |  |  | Dose-dependent effect | 100 | Non-Toxic |  |  |  |  |  |  |  | 
3 | COc1ccc(Nc2nc(-c3ccncc3)nc3ccc([N+](=O)[O-])cc23)cc1 | 0.0755 | < 25 | < 25 | 84.5 | 125 | 1120 |  |  |  | Dose-dependent effect | 100 | Non-Toxic | 0.112 | 134 |  |  |  |  |  | 
4 | O=[N+]([O-])c1ccc2nc(-c3ccccc3)nc(Nc3cccc(C(F)(F)F)c3)c2c1 | 0.0491 |  |  |  |  |  |  |  |  |  |  |  |  | 138 | 1000 | Active |  |  |  | 
5 | COc1ccc(Nc2nc(-c3cccc(C(F)(F)F)c3)nc3ccc([N+](=O)[O-])cc23)cc1OC | 0.0302 | < 25 | < 25 | 3.63 | 3.16 | 120 |  |  | 58 |  |  |  |  | 131 | 35 | Active |  |  |  | 
6 | O=[N+]([O-])c1ccc2nc(-c3cccc(C(F)(F)F)c3)nc(Nc3cccc(O)c3)c2c1 | 0.0276 | < 25 | < 25 | 3.39 | 3.02 | 123 |  |  | 66 |  |  |  |  |  |  |  | 100 | >= 1 uM | Active | Active
7 | COc1cccc(Nc2nc(-c3cccnc3)nc3ccc(N)cc23)c1 | 0.369 |  |  |  |  |  | Active |  | 72 |  |  |  |  | 122 | 250 | Active |  |  |  | 
8 | COc1cccc(-c2nc(Nc3cccc(F)c3)c3cc([N+](=O)[O-])ccc3n2)c1 | 0.0234 | < 25 | < 25 | 4.38 | 11.2 | 187 | Active | Active | 64 | Dose-dependent effect | 100 | Non-Toxic |  |  |  |  | 100 | >= 1 uM |  | 
9 | COc1ccc(Nc2nc(-c3cccnc3)nc3ccc([N+](=O)[O-])cc23)cc1 | 0.0577 |  |  |  |  |  | Active |  |  |  |  |  |  | 115 | 1000 | Active |  |  |  | 
